Measurements as given in ChEMBL document CHEMBL1150572, “Isolation and structures of haterumadioxins A and B, cytotoxic endoperoxides from the Okinawan sponge Plakortis lita” (J Nat Prod, 2001).
Converted amounts (≈) assume the structure as drawn.

Assays:
HCT-15 = assay: Growth inhibition of human HCT15 cells; format: functional
HCT-116 = assay: Growth inhibition of human HCT116 cells; format: functional
NCI-H23 = assay: Growth inhibition of human NCI-H23 cells; format: functional
NCI-H226 = assay: Growth inhibition of human NCI-H226 cells; format: functional
NCI-H522 = assay: Growth inhibition of human NCI-H522 cells; format: functional
NCI-H460 = assay: Growth inhibition of human NCI-H460 cells; format: functional
A549 = assay: Growth inhibition of human A549 cells; format: functional
DMS-273 = assay: Growth inhibition of human DMS273 cells; format: functional
DMS-114 = assay: Growth inhibition of human DMS114 cells; format: functional
LOX IMVI = assay: Growth inhibition of human LOXIMVI cells; format: functional
OVCAR-3 = assay: Growth inhibition of human OVCAR-3 cells; format: functional
OVCAR-4 = assay: Growth inhibition of human OVCAR4 cells; format: functional
OVCAR-5 = assay: Growth inhibition of human OVCAR5 cells; format: functional
OVCAR-8 = assay: Growth inhibition of human OVCAR8 cells; format: functional
SK-OV-3 = assay: Growth inhibition of human SKOV3 cells; format: functional
[1] = Growth inhibition of human RXF631L cells; format: functional; conditions: RXF 631
ACHN = assay: Growth inhibition of human ACHN cells; format: functional
St-4 = assay: Growth inhibition of human St-4 cells; format: functional
[2] = Growth inhibition of human MKN1 cells; format: functional; conditions: MKN-1
MKN-7 = assay: Growth inhibition of human MKN7 cells; format: functional
MKN-28 = assay: Growth inhibition of human MKN28 cells; format: functional
MKN-45 = assay: Growth inhibition of human MKN45 cells; format: functional
MKN-74 = assay: Growth inhibition of human MKN74 cells; format: functional
DU-145 = assay: Growth inhibition of human DU145 cells; format: functional
PC-3 = assay: Growth inhibition of human PC3 cells; format: functional
P388 = assay: Cytotoxicity against mouse P388 cells; format: functional, cell-based
Outline: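 Murine P388 leukemia cells, 2 × 10^4 cells/mL, in RPMI-1640 with 10% FBS, 10 µM 2-hydroxyethyl disulfide and kanamycin (100 µg/mL). Samples were added in MeOH. Cells were incubated 4 days at 37 °C in humidified 5% CO2, then counted by MTT. IC50 (50% inhibition of cell growth) was read from the growth curve.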

[3] = Growth inhibition of human HBC4 cells; format: functional
[4] = Growth inhibition of human BSY1 cells; format: functional; conditions: BSY-1
[5] = Growth inhibition of human HBC5 cells; format: functional
MCF7 = assay: Growth inhibition of human MCF7 cells; format: functional
MDA-MB-231 = assay: Growth inhibition of human MDA-MB-231 cells; format: functional
U-251 = assay: Growth inhibition of human U251 cells; format: functional
SF-268 = assay: Growth inhibition of human SF268 cells; format: functional
SF-295 = assay: Growth inhibition of human SF295 cells; format: functional
SF-539 = assay: Growth inhibition of human SF539 cells; format: functional
SNB-75 = assay: Growth inhibition of human SNB75 cells; format: functional
SNB-78 = assay: Growth inhibition of human SNB78 cells; format: functional
HCC 2998 = assay: Growth inhibition of human HCC2998 cells; format: functional
KM12 = assay: Growth inhibition of human KM12 cells; format: functional
HT-29 = assay: Growth inhibition of human HT-29 cells; format: functional

With `CC/C=C/[C@H](CC)C[C@]1(CC)C=C(CC)[C@H](CC(=O)O)OO1` [HATERUMADIOXIN A] the GI50 (HCT-15) was 1700 nM, the GI50 (HCT-116) was 1550 nM and the GI50 (NCI-H23) was 5500 nM. It also gave a GI50 (NCI-H226) of 1780 nM, a GI50 (NCI-H522) of 1860 nM and a GI50 (NCI-H460) of 1820 nM. For the same compound, the GI50 (A549) was 1950 nM, the GI50 (DMS-273) was 1410 nM and the GI50 (DMS-114) was 1480 nM. The GI50 (LOX IMVI) was 100 nM, the GI50 (OVCAR-3) was 1550 nM and the GI50 (OVCAR-4) was 676 nM. The GI50 (OVCAR-5) was 1820 nM, the GI50 (OVCAR-8) was 2140 nM and the GI50 (SK-OV-3) was 2000 nM. For the same compound, the GI50 [1] was 1700 nM, the GI50 (ACHN) was 1170 nM and the GI50 (St-4) was 2090 nM. The GI50 [2] was 832 nM, the GI50 (MKN-7) was 1910 nM and the GI50 (MKN-28) was 2240 nM. The GI50 (MKN-45) was 2040 nM, the GI50 (MKN-74) was 2190 nM and the GI50 (DU-145) was 1700 nM. The GI50 (PC-3) was 1910 nM, the IC50 (P388) was 11 ng/mL (≈ 0.0354 µM) and the GI50 [3] was 1170 nM. The GI50 [4] was 1780 nM, the GI50 [5] was 1320 nM and the GI50 (MCF7) was 1740 nM. For the same compound, the GI50 (MDA-MB-231) was 1860 nM, the GI50 (U-251) was 1780 nM and the GI50 (SF-268) was 1820 nM. The GI50 (SF-295) was 1780 nM, the GI50 (SF-539) was 1820 nM and the GI50 (SNB-75) was 1660 nM. The GI50 (SNB-78) was 1860 nM, the GI50 (HCC 2998) was 1910 nM and the GI50 (KM12) was 1820 nM. It also gave a GI50 (HT-29) of 1950 nM.

In the case of `CCCC[C@H](CC)C[C@]1(CC)C=C(CC)[C@H](CC(=O)O)OO1` [HATERUMADIOXIN B], the IC50 (P388) is reported as 5.5 ng/mL (≈ 0.0176 µM).
